In ChEMBL document CHEMBL1154842, “Synthesis, radiolabeling, and biological evaluation of (R)- and (S)-2-amino-3-[(18)F]fluoro-2-methylpropanoic acid (FAMP) and (R)- and (S)-3-[(18)F]fluoro-2-methyl-2-N-(methylamino)propanoic acid (NMeFAMP) as potential PET radioligands for imaging brain tumors” (J Med Chem, 2010):

Assays:
[1] = Biodistribution in tumor of Fischer 344 rat bearing rat 9L cells at 20 uCi, iv after 30 mins; format: ADME, organism-based, Neoplasm; conditions: in vivo, 0.5 h
In short: (§1)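 Male Fischer 344 rats (200–250 g) carrying intracranial 9L gliosarcoma (5×10^4 cells implanted stereotactically, 10–12 days growth), under ketamine:xylazine anaesthesia. About 20 μCi tracer in 0.5 mL sterile saline given via tail-vein catheter. Groups of 4–5 were killed by intracardiac KCl at 15 (NMeFAMP only), 30, 60 or 120 min. Tissues were weighed and gamma-counted, decay-corrected, and reported as %ID/g, mean ± SD.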

Lung [2] = test: Biodistribution in lung of Fischer 344 rat bearing rat 9L cells at 20 uCi, iv after 120 mins; format: ADME, organism-based; conditions: in vivo, 2 h; in short: as §1
Heart [3] = test: Biodistribution in heart of Fischer 344 rat bearing rat 9L cells at 20 uCi, iv after 60 mins; format: ADME, organism-based; conditions: in vivo, 1 h; in short: as §1
Blood [4] = test: Biodistribution in blood of Fischer 344 rat bearing rat 9L cells at 20 uCi, iv after 120 mins; format: ADME, organism-based; conditions: in vivo, 2 h; in short: as §1
Kidney [5] = test: Biodistribution in kidney of Fischer 344 rat bearing rat 9L cells at 20 uCi, iv after 120 mins; format: ADME, organism-based; conditions: in vivo, 2 h; in short: as §1
Pancreas [6] = test: Biodistribution in pancreas of Fischer 344 rat bearing rat 9L cells at 20 uCi, iv after 30 mins; format: ADME, organism-based; conditions: in vivo, 0.5 h; in short: as §1
Spleen [7] = test: Biodistribution in spleen of Fischer 344 rat bearing rat 9L cells at 20 uCi, iv after 30 mins; format: ADME, organism-based; conditions: in vivo, 0.5 h; in short: as §1
[8] = Biodistribution in testis of Fischer 344 rat bearing rat 9L cells at 20 uCi, iv after 120 mins; format: ADME, organism-based; conditions: in vivo, 2 h; in short: as §1
Lung [9] = test: Biodistribution in lung of Fischer 344 rat bearing rat 9L cells at 20 uCi, iv after 15 mins; format: ADME, organism-based; conditions: in vivo, 0.25 h; in short: as §1
[10] = Biodistribution in testis of Fischer 344 rat bearing rat 9L cells at 20 uCi, iv after 60 mins; format: ADME, organism-based; conditions: in vivo, 1 h; in short: as §1
[11] = rat, in vivo, iv, 1 h
[12] = rat, in vivo, iv, 1 h; remark: listed apart in the source
Spleen [13] = test: Biodistribution in spleen of Fischer 344 rat bearing rat 9L cells at 20 uCi, iv after 60 mins; format: ADME, organism-based; conditions: in vivo, 1 h; in short: as §1
Muscle tissue [14] = test: Biodistribution in muscle of Fischer 344 rat bearing rat 9L cells at 20 uCi, iv after 60 mins; format: ADME, organism-based; conditions: in vivo, 1 h; in short: as §1
Blood [15] = test: Biodistribution in blood of Fischer 344 rat bearing rat 9L cells at 20 uCi, iv after 30 mins; format: ADME, organism-based; conditions: in vivo, 0.5 h; in short: as §1
Bone [16] = test: Biodistribution in bone of Fischer 344 rat bearing rat 9L cells at 20 uCi, iv after 30 mins; format: ADME, organism-based, Bone element; conditions: in vivo, 0.5 h; in short: as §1
Brain [17] = test: Biodistribution in brain of Fischer 344 rat bearing rat 9L cells at 20 uCi, iv after 30 mins; format: ADME, organism-based; conditions: in vivo, 0.5 h; in short: as §1
Brain [18] = test: Biodistribution in brain of Fischer 344 rat bearing rat 9L cells at 20 uCi, iv after 15 mins; conditions: in vivo
Bone [19] = test: Biodistribution in bone of Fischer 344 rat bearing rat 9L cells at 20 uCi, iv after 120 mins; format: ADME, organism-based, Bone element; conditions: in vivo, 2 h; in short: as §1
Spleen [20] = test: Biodistribution in spleen of Fischer 344 rat bearing rat 9L cells at 20 uCi, iv after 15 mins; format: ADME, organism-based; conditions: in vivo, 0.25 h; in short: as §1
Lung [21] = test: Biodistribution in lung of Fischer 344 rat bearing rat 9L cells at 20 uCi, iv after 60 mins; format: ADME, organism-based; conditions: in vivo, 1 h; in short: as §1
Kidney [22] = test: Biodistribution in kidney of Fischer 344 rat bearing rat 9L cells at 20 uCi, iv after 15 mins; format: ADME, organism-based; conditions: in vivo, 0.25 h; in short: as §1
[23] = Biodistribution in testis of Fischer 344 rat bearing rat 9L cells at 20 uCi, iv after 30 mins; format: ADME, organism-based; conditions: in vivo, 0.5 h; in short: as §1
Pancreas [24] = test: Biodistribution in pancreas of Fischer 344 rat bearing rat 9L cells at 20 uCi, iv after 15 mins; format: ADME, organism-based; conditions: in vivo, 0.25 h; in short: as §1
Muscle tissue [25] = test: Biodistribution in muscle of Fischer 344 rat bearing rat 9L cells at 20 uCi, iv after 15 mins; format: ADME, organism-based; conditions: in vivo, 0.25 h; in short: as §1
Brain [26] = test: Biodistribution in brain of Fischer 344 rat bearing rat 9L cells at 20 uCi, iv after 30 mins; conditions: in vivo, 0.5 h
[27] = Ratio of drug level from tumor to brain of Fischer 344 rat bearing rat 9L cells at 20 uCi, iv after 60 mins; conditions: in vivo, 1 h
Pancreas [28] = test: Biodistribution in pancreas of Fischer 344 rat bearing rat 9L cells at 20 uCi, iv after 60 mins; format: ADME, organism-based; conditions: in vivo, 1 h; in short: as §1
Kidney [29] = test: Biodistribution in kidney of Fischer 344 rat bearing rat 9L cells at 20 uCi, iv after 30 mins; format: ADME, organism-based; conditions: in vivo, 0.5 h; in short: as §1
Liver [30] = test: Biodistribution in liver of Fischer 344 rat bearing rat 9L cells at 20 uCi, iv after 30 mins; format: ADME, organism-based; conditions: in vivo, 0.5 h; in short: as §1
Spleen [31] = test: Biodistribution in spleen of Fischer 344 rat bearing rat 9L cells at 20 uCi, iv after 120 mins; format: ADME, organism-based; conditions: in vivo, 2 h; in short: as §1
Liver [32] = test: Biodistribution in liver of Fischer 344 rat bearing rat 9L cells at 20 uCi, iv after 120 mins; format: ADME, organism-based; conditions: in vivo, 2 h; in short: as §1
[33] = Ratio of drug level from tumor to brain of Fischer 344 rat bearing rat 9L cells at 20 uCi, iv after 120 mins; format: ADME, organism-based; conditions: in vivo, 2 h
Blood [34] = test: Biodistribution in blood of Fischer 344 rat bearing rat 9L cells at 20 uCi, iv after 15 mins; format: ADME, organism-based; conditions: in vivo, 0.25 h; in short: as §1
Blood [35] = test: Biodistribution in blood of Fischer 344 rat bearing rat 9L cells at 20 uCi, iv after 60 mins; format: ADME, organism-based; conditions: in vivo, 1 h; in short: as §1
Kidney [36] = test: Biodistribution in kidney of Fischer 344 rat bearing rat 9L cells at 20 uCi, iv after 60 mins; format: ADME, organism-based; conditions: in vivo, 1 h; in short: as §1
Heart [37] = test: Biodistribution in heart of Fischer 344 rat bearing rat 9L cells at 20 uCi, iv after 120 mins; format: ADME, organism-based; conditions: in vivo, 2 h; in short: as §1
[38] = Biodistribution in testis of Fischer 344 rat bearing rat 9L cells at 20 uCi, iv after 15 mins; format: ADME, organism-based; conditions: in vivo, 0.25 h; in short: as §1
Bone [39] = test: Biodistribution in bone of Fischer 344 rat bearing rat 9L cells at 20 uCi, iv after 60 mins; format: ADME, organism-based, Bone element; conditions: in vivo, 1 h; in short: as §1
Liver [40] = test: Biodistribution in liver of Fischer 344 rat bearing rat 9L cells at 20 uCi, iv after 15 mins; format: ADME, organism-based; conditions: in vivo, 0.25 h; in short: as §1
Muscle tissue [41] = test: Biodistribution in muscle of Fischer 344 rat bearing rat 9L cells at 20 uCi, iv after 120 mins; format: ADME, organism-based; conditions: in vivo, 2 h; in short: as §1
Pancreas [42] = test: Biodistribution in pancreas of Fischer 344 rat bearing rat 9L cells at 20 uCi, iv after 120 mins; format: ADME, organism-based; conditions: in vivo, 2 h; in short: as §1
Heart [43] = test: Biodistribution in heart of Fischer 344 rat bearing rat 9L cells at 20 uCi, iv after 30 mins; format: ADME, organism-based; conditions: in vivo, 0.5 h; in short: as §1
Heart [44] = test: Biodistribution in heart of Fischer 344 rat bearing rat 9L cells at 20 uCi, iv after 15 mins; format: ADME, organism-based; conditions: in vivo, 0.25 h; in short: as §1
Brain [45] = test: Biodistribution in brain of Fischer 344 rat bearing rat 9L cells at 20 uCi, iv after 15 mins; format: ADME, organism-based; conditions: in vivo, 0.25 h; in short: as §1
Liver [46] = test: Biodistribution in liver of Fischer 344 rat bearing rat 9L cells at 20 uCi, iv after 60 mins; format: ADME, organism-based; conditions: in vivo, 1 h; in short: as §1
Muscle tissue [47] = test: Biodistribution in muscle of Fischer 344 rat bearing rat 9L cells at 20 uCi, iv after 30 mins; format: ADME, organism-based; conditions: in vivo, 0.5 h; in short: as §1
Bone [48] = test: Biodistribution in bone of Fischer 344 rat bearing rat 9L cells at 20 uCi, iv after 15 mins; format: ADME, organism-based, Bone element; conditions: in vivo, 0.25 h; in short: as §1
Lung [49] = test: Biodistribution in lung of Fischer 344 rat bearing rat 9L cells at 20 uCi, iv after 30 mins; format: ADME, organism-based; conditions: in vivo, 0.5 h; in short: as §1

CN[C@@](C)(C[18F])C(=O)O.Cl
Ratio [1]: 53.2
Drug uptake (Lung [2]): 0.25 % ID/g
Drug uptake (Heart [3]): 0.24 % ID/g
Drug uptake (Blood [4]): 0.14 % ID/g
Drug uptake (Kidney [5]): 2.45 % ID/g
Drug uptake (Pancreas [6]): 2.72 % ID/g
Drug uptake (Spleen [7]): 0.63 % ID/g
Drug uptake [8]: 0.16 % ID/g
Drug uptake (Lung [9]): 0.79 % ID/g
Drug uptake [10]: 0.15 % ID/g
Drug uptake [11]: 0.05 % ID/g
Drug uptake [12]: 2.64 % ID/g
Drug uptake (Spleen [13]): 0.59 % ID/g
Drug uptake (Muscle tissue [14]): 0.2 % ID/g
Drug uptake (Blood [15]): 0.32 % ID/g
Drug uptake (Bone [16]): 0.48 % ID/g
Drug uptake (Brain [17]): 0.04 % ID/g
Ratio (Brain [18]): 25
Drug uptake (Bone [19]): 0.44 % ID/g
Drug uptake (Spleen [20]): 0.57 % ID/g
Drug uptake (Lung [21]): 0.38 % ID/g
Drug uptake (Kidney [22]): 9.22 % ID/g
Drug uptake [23]: 0.15 % ID/g
Drug uptake (Pancreas [24]): 2.25 % ID/g
Drug uptake (Muscle tissue [25]): 0.27 % ID/g
Drug uptake (Brain [26]): 0.04 % ID/g
Ratio [27]: 58.2
Drug uptake (Pancreas [28]): 3.41 % ID/g
Drug uptake (Kidney [29]): 8.91 % ID/g
Drug uptake (Liver [30]): 0.61 % ID/g
Drug uptake (Spleen [31]): 0.62 % ID/g
Drug uptake (Liver [32]): 0.4 % ID/g
Ratio [33]: 115.4
Drug uptake (Blood [34]): 0.41 % ID/g
Drug uptake (Blood [35]): 0.24 % ID/g
Drug uptake (Kidney [36]): 4.44 % ID/g
Drug uptake (Heart [37]): 0.22 % ID/g
Drug uptake [38]: 0.19 % ID/g
Drug uptake (Bone [39]): 0.51 % ID/g
Drug uptake (Liver [40]): 0.6 % ID/g
Drug uptake (Muscle tissue [41]): 0.22 % ID/g
Drug uptake (Pancreas [42]): 3.39 % ID/g
Drug uptake (Heart [43]): 0.23 % ID/g
Drug uptake (Heart [44]): 0.55 % ID/g
Drug uptake (Brain [45]): 0.06 % ID/g
Drug uptake (Liver [46]): 0.52 % ID/g
Drug uptake (Muscle tissue [47]): 0.23 % ID/g
Drug uptake (Bone [48]): 0.51 % ID/g
Drug uptake (Lung [49]): 0.36 % ID/g
